From ChEMBL document CHEMBL1127592, “Synthesis and SAR studies of novel triazolopyrimidine derivatives as potent, orally active angiotensin II receptor antagonists” (J Med Chem, 1994)

Legend:
[1] = molecular target: T1, Type-1 angiotensin II receptor B (Rattus norvegicus, UniProt P29089); assay: Displacement of [125I]-Sar1-Ile8-A II from rat adrenal Angiotensin-1 (AT-1) receptor
T1 sequence (P29089 whole entry): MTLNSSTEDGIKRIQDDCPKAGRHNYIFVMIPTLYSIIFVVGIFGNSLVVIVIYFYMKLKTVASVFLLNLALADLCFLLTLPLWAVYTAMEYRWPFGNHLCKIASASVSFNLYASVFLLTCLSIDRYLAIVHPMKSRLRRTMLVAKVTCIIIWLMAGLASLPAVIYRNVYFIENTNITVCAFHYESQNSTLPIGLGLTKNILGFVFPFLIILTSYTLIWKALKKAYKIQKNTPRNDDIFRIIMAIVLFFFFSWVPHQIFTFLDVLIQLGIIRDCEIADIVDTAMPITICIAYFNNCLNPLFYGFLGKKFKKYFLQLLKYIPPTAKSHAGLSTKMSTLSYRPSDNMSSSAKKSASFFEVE

Rattus norvegicus [2] = assay: Change in mean arterial blood pressure in renal artery ligated hypertensive rats, orally dosed at 1 mg/kg; type: functional; conditions: route oral
Summary of the method: (§1)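 Male CD Sprague-Dawley rats (250-270 g), left renal artery ligated under ketamine (100 mg/kg ip); catheterized for direct recording 2-3 days before test. Single oral gavage, 3-7 rats/group. MAP recorded before and for 16 h after dosing; value is maximal MAP decrease, mean ± SEM; decrease under 15 mmHg counted as no effect.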

Rattus norvegicus [3] = assay: Change in systolic arterial blood pressure in renal artery ligated hypertensive rats, orally dosed at 10 mg/kg; type: functional; conditions: route oral
Summary of the method: (§2)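 Conscious male CD Sprague-Dawley rats (250-270 g) with left renal artery ligated several days earlier under ketamine. Single oral gavage, 3-8 rats/group. Systolic pressure by indirect tail-cuff sphygmomanometry before and 3 h post-dose; change reported as SAP decrease at 3 h, mean ± SEM.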

[4] = molecular target: T2, Type-2 angiotensin II receptor (Rattus norvegicus, UniProt P35351); assay: In vitro binding affinity against angiotensin-2 (AT-2) receptor in rat adrenal
T2 sequence (P35351 whole entry): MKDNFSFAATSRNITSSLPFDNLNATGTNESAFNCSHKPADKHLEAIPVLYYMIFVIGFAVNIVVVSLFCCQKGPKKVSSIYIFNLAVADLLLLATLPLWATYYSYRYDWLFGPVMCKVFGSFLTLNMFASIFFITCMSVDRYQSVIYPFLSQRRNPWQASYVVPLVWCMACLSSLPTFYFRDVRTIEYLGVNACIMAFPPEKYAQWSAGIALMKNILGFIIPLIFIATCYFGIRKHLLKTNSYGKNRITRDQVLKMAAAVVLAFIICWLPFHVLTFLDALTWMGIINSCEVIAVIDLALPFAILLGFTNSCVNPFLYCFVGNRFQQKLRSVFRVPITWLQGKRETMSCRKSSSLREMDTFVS
Summary of the method: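 Rat adrenal membranes (25-40 μg protein) in Tris-HCl 50 mM, MgCl2 5 mM, 0.25% BSA, pH 7.2, with 0.2 nM [125I]Sar1-Ile8-AII and drug at 10^-9 to 10^-4 M, 60 min, 25 °C. 20 mM DTT included or omitted to separate AT1 and AT2 binding. Nonspecific binding with 1 μM AII; filtration. IC50 by log-logit, Ki by LIGAND; one experiment in triplicate.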

Rattus norvegicus [5] = assay: Compound at a dose of 1 mg/kg was administered orally and evaluated for change in mean arterial blood pressure in renal artery ligated hypertensive rats; type: functional; conditions: route oral; summary of the method: as §1
Rattus norvegicus [6] = assay: Compound at a dose of 10 mg/kg was administered orally and evaluated for change in systolic arterial blood pressure in renal artery ligated hypertensive rats; type: functional; conditions: route oral; summary of the method: as §2

Compound	Ki [1]	Change in blood pressure (Rattus norvegicus [2])	Change in blood pressure (Rattus norvegicus [3])	Ki [4]	Change in blood pressure (Rattus norvegicus [5])	Change in blood pressure (Rattus norvegicus [6])
CCCc1nc(C)n2nc(N)nc2c1Cc1ccc(-c2ccccc2-c2nn[nH]n2)cc1	0.001 µM	-33.4 mmHg	-77.2 mmHg			
CCCc1nc(C)n2nc(S(=O)(=O)NC)nc2c1Cc1ccc(-c2ccccc2-c2nn[nH]n2)cc1	0.139 µM	-14.1 mmHg	-37.2 mmHg			
CCCc1nc(C)n2nc(SCC(=O)OCC)nc2c1Cc1ccc(-c2ccccc2-c2nn[nH]n2)cc1	0.099 µM		-26.4 mmHg			
CCCc1nc(C)n2nc(OC)nc2c1Cc1ccc(-c2ccccc2-c2nn[nH]n2)cc1	0.027 µM		-26.2 mmHg			
CCCc1nc(C)n2nc(CC(=O)OCC)nc2c1Cc1ccc(-c2ccccc2-c2nn[nH]n2)cc1	0.009 µM	-18.1 mmHg	-84 mmHg			
CCCc1nc(CCC)n2nc(O)nc2c1Cc1ccc(-c2ccccc2-c2nn[nH]n2)cc1	0.659 µM	-22.2 mmHg	-72.6 mmHg			
CCc1nc(C)n2nc(O)nc2c1Cc1ccc(-c2ccccc2-c2nn[nH]n2)cc1	0.035 µM	-20.1 mmHg	-72.8 mmHg			
CCCc1nc(C)n2nc(C(F)(F)F)nc2c1Cc1ccc(-c2ccccc2-c2nn[nH]n2)cc1	0.147 µM		-11.8 mmHg			
CCCc1nc(C)n2c(=O)n(CCO)nc2c1Cc1ccc(-c2ccccc2-c2nn[nH]n2)cc1	0.006 µM	-25.6 mmHg	-67.9 mmHg			
CCCc1ncn2ncnc2c1Cc1ccc(-c2ccccc2-c2nn[nH]n2)cc1	0.05 µM		-20 mmHg			
Cc1nc(C2CC2)c(Cc2ccc(-c3ccccc3-c3nn[nH]n3)cc2)c2nc(O)nn12	0.082 µM	-12.3 mmHg	-51.1 mmHg			
CCCc1nc(CC)n2nc(O)nc2c1Cc1ccc(-c2ccccc2-c2nn[nH]n2)cc1	0.225 µM	-46.5 mmHg	-75.8 mmHg			
CCCc1nc(COC)n2nc(C)nc2c1Cc1ccc(-c2ccccc2-c2nn[nH]n2)cc1	0.111 µM	-21.8 mmHg	-44.4 mmHg			
CCCc1nc(C)n2nc(NC)nc2c1Cc1ccc(-c2ccccc2-c2nn[nH]n2)cc1	0.005 µM	-23.6 mmHg	-65.3 mmHg			
CCCc1ncn2nc(O)nc2c1Cc1ccc(-c2ccccc2-c2nn[nH]n2)cc1	0.046 µM	-17.9 mmHg	-38.3 mmHg			
CCCc1nc(COC)n2nc(O)nc2c1Cc1ccc(-c2ccccc2-c2nn[nH]n2)cc1	0.092 µM	-18.5 mmHg	-88.7 mmHg			
CCCc1nc(CO)n2nc(O)nc2c1Cc1ccc(-c2ccccc2-c2nn[nH]n2)cc1	0.01 µM	-21.5 mmHg	-40.6 mmHg			
CCCc1nc(C)n2nc(CO)nc2c1Cc1ccc(-c2ccccc2-c2nn[nH]n2)cc1	0.005 µM	-25.4 mmHg	-62.5 mmHg			
CCCc1nc(C)n2c(S)nnc2c1Cc1ccc(-c2ccccc2-c2nn[nH]n2)cc1	0.127 µM	-22.4 mmHg	-90.2 mmHg			
CCCc1nc(C)n2nc(SC)nc2c1Cc1ccc(-c2ccccc2-c2nn[nH]n2)cc1	0.174 µM	-11.8 mmHg	-32.2 mmHg			
CCCc1nc(C)n2nc(C(=O)O)nc2c1Cc1ccc(-c2ccccc2-c2nn[nH]n2)cc1	0.035 µM	-13.4 mmHg	-36.4 mmHg			
CCCc1nc(C)n2nc(S(=O)(=O)N(C)C)nc2c1Cc1ccc(-c2ccccc2-c2nn[nH]n2)cc1	0.185 µM		-7.2 mmHg			

Compound	Ki [1]	Change in blood pressure (Rattus norvegicus [2])	Change in blood pressure (Rattus norvegicus [3])	Ki [4]	Change in blood pressure (Rattus norvegicus [5])	Change in blood pressure (Rattus norvegicus [6])
CCCc1nc(CO)n2nc(C)nc2c1Cc1ccc(-c2ccccc2-c2nn[nH]n2)cc1	0.027 µM		-21.4 mmHg			
CCCCc1nc(C)n2c(S)nnc2c1Cc1ccc(-c2ccccc2-c2nn[nH]n2)cc1	0.106 µM	-24.3 mmHg	-86.3 mmHg			
CCCc1nc(SC)n2c(O)nnc2c1Cc1ccc(-c2ccccc2-c2nn[nH]n2)cc1			-15.6 mmHg			
CCCc1nc(C)n2nc(-c3ccccc3)nc2c1Cc1ccc(-c2ccccc2-c2nn[nH]n2)cc1	0.175 µM	-13.3 mmHg	-48.2 mmHg			
CCCCc1nc(C)n2nc(O)nc2c1Cc1ccc(-c2ccccc2C(=O)O)cc1	0.622 µM		-23.5 mmHg			
CCCc1nc(C)n2ncnc2c1Cc1ccc(-c2ccccc2-c2nn[nH]n2)cc1	0.012 µM	-20.1 mmHg	-89.7 mmHg			
CCCc1nc(C)n2nc(NCC(=O)OCC)nc2c1Cc1ccc(-c2ccccc2-c2nn[nH]n2)cc1	0.032 µM	-5.7 mmHg	-73.6 mmHg			
CCCc1nc(C)n2nc(CC)nc2c1Cc1ccc(-c2ccccc2-c2nn[nH]n2)cc1	0.008 µM	-8.9 mmHg	-69 mmHg			
CCCc1nc(C)n2nc(C)nc2c1Cc1ccc(-c2ccccc2-c2nn[nH]n2)cc1	0.032 µM	-17.9 mmHg	-71.8 mmHg			
CCCc1nc(C)n2nc(S)nc2c1Cc1ccc(-c2ccccc2-c2nn[nH]n2)cc1	0.01 µM	-19.7 mmHg	-57.8 mmHg			
CCCc1nc(C)n2c(O)nnc2c1Cc1ccc(NC(=O)c2ccccc2S(=O)(=O)O)cc1	0.041 µM		-18.3 mmHg			
CCCCc1nc(C)n2nc(O)nc2c1Cc1ccc(-c2ccccc2-c2nn[nH]n2)cc1	0.03 µM	-22.1 mmHg	-91.5 mmHg			
CCCc1nc(C)n2nc(S(N)(=O)=O)nc2c1Cc1ccc(-c2ccccc2-c2nn[nH]n2)cc1	0.011 µM	-14.5 mmHg	-61.3 mmHg			
CCCc1nc(C)n2c(O)nnc2c1Cc1ccc(-c2ccccc2-c2nn[nH]n2)cc1	0.01 µM	-44.6 mmHg	-87.5 mmHg			
CCCc1nc(C)n2c(=O)n(C)nc2c1Cc1ccc(-c2ccccc2-c2nn[nH]n2)cc1	0.053 µM	-25.1 mmHg	-48.8 mmHg			
CCCc1nc(C)n2[nH]c(=O)nc2c1Cc1ccc(-c2ccccc2-c2nnn[nH]2)cc1	0.024 µM			79.2 µM	-39.6 mmHg	-92.2 mmHg
CCCCc1nc(Cl)c(CO)n1Cc1ccc(-c2ccccc2-c2nnn[nH]2)cc1 [LOSARTAN]		-32.9 mmHg	-104.2 mmHg			
CCCc1nc(C)n2c(=O)n(CC(=O)OCC)nc2c1Cc1ccc(-c2ccccc2-c2nn[nH]n2)cc1	0.012 µM	-21.6 mmHg	-71.7 mmHg			
CCCc1nc(C)n2cnnc2c1Cc1ccc(-c2ccccc2-c2nn[nH]n2)cc1	0.01 µM	-24.2 mmHg	-77.2 mmHg			
CCCc1nc(C)n2nc(C(=O)OCC)nc2c1Cc1ccc(-c2ccccc2-c2nn[nH]n2)cc1	0.023 µM	-14.9 mmHg	-76.7 mmHg			
CCCc1nc(C)n2nc(COC)nc2c1Cc1ccc(-c2ccccc2-c2nn[nH]n2)cc1	0.015 µM	-13.2 mmHg	-73.1 mmHg			
